p47phox inh – p47phox (human) inhibition | P14598 | p47phox/p22phox peptide binding, fluorescence polarization, 2 h | inhibition, % at 24.7 µM | 0.53% of 220,000 active | AID 1274;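 note: 0% = p47phox with labelled peptide and 100% = labelled peptide alone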
Target sequence (P14598 whole entry, looked up): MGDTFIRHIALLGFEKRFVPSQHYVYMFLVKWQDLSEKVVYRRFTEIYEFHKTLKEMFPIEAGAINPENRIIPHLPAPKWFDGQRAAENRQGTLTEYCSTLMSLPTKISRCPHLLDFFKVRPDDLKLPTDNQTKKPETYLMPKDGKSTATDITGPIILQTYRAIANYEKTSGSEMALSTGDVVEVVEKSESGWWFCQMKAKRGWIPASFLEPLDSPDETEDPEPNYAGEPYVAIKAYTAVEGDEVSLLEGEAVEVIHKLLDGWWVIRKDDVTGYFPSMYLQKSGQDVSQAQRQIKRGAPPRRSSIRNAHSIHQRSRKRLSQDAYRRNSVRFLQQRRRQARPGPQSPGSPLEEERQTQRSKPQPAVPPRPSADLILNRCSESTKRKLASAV
14-3-3 Bad inh – disrupts binding of bovine 14-3-3 zeta to phospho-Bad peptide; P63103; TR-FRET 14-3-3zeta/Dy647-pBad peptide displacement, 1 h; inhibition, % at 21.7 µM; 0.71% of 220,000 active; AID 781;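 active = inhibition above about 70%, limit read from the data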;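 note: 0% = full 14-3-3 plus peptide FRET controls and 100% = background without 14-3-3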
eIF4E 4G PPI – inhibitors of eIF4E and eIF4G interaction in translation initiation; TR-FRET eIF4E-eIF4GI(517-606) binding, 2 h; inhibition, % at 21.7 µM; 0.37% of 220,000 active; AID 782;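 note: 0% = full FRET control wells and 100% = background wells lacking eIF4GI fragment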
p97 ATPase inh – blocks human p97 ATPase activity; P55072; recombinant p97 ATPase, Kinase-Glo ATP luminescence, 3 h; inhibition, % at 8 µM; 0.42% of 220,000 active; AID 1481; in the data active = inhibition above about 15%;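 note: 0% = DMSO vehicle and 100% = wells lacking enzyme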
TbMetRS inhib – blocks T. brucei methionyl-tRNA synthetase activity; 0.4% of 360,000 active; purified T. brucei MetRS, ATP depletion, Kinase-Glo luminescence; AID 624268; inhibition, % at 11.9 µM;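 active = inhibition above a per-plate cutoff of the control wells' mean inhibition plus 3 SD, cut at about 5.5% in these data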;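 note: 0% = DMSO wells median and 100% = median of wells with control inhibitor compound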
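Dosing: 11.9 µM compound single dose, 0.9% DMSO; Assay system: purified T. brucei MetRS enzyme; Measured by: Kinase-Glo luciferase luminescence reporting remaining unconsumed ATP; Schedule: 15 min plus 2 h at 25 °C.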
UBC9 SUMO inh – blocks human SUMOylation mediated by UBC9. inhibition, % at 35 µM. P63279. 0.36% of 290,000 active. HTRF SUMOylation assay, SAE1/SAE2 + UBC9, in vitro; in the data active = inhibition above about 50%, passing the limit was not always enough
Target sequence (P63279 whole entry, looked up): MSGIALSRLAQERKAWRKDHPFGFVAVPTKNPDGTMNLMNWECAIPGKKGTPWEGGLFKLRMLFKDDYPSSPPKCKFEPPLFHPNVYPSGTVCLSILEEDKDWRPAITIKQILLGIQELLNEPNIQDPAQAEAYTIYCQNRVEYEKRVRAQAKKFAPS
* hit, by the source's call; . = no result given; [ ] = another dose, or the depositor's remark. Only some compounds are listed: those with a hit (about 1.6% of all), similar ones and a draw of the others.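 Rule for the calls, unless noted: active = inhibition above about 30% (limit read from the data); inactive = the rest.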

SMILES	p47phox inh	14-3-3 Bad inh	eIF4E 4G PPI	p97 ATPase inh	TbMetRS inhib	UBC9 SUMO inh
Clc1ccc(Cc2ccc(Cl)nn2)c(Cl)c1	-9.4	6.7	-0.2	-3.1	-0.1	18.4
O=C(O)c1cccc(N2C(=O)/C(=C/c3ccc(SCc4ccc(Cl)cc4)o3)SC2=S)c1	-173.9	85.5*	49.0*	6.4	0.8	.
Cc1nnn(C23CC4CC(CC(CC(=O)Nc5ccc(C)c(C)c5)(C4)C2)C3)n1	-15.7	-13.6	17.8	1.5	0.2	-16.6
CN1CCC(N(C)CC(=O)Nc2ccccc2N2CCOCC2)CC1	-11.6	78.8*	8.0	2.4	0.2	24.1
CCN(CC)S(=O)(=O)c1ccc(OC)c(NC(=O)OCc2ccccc2)c1	.	.	.	.	0.3	-8.5
CCN=C(Nc1ccc2c(c1)OCO2)SC1CC(=O)N(c2ccccc2F)C1=O (centres undefined)	42.2*	-7.7	-2.7	-1.8	-0.5	12.2
O=C(CCN1CCN(c2ccccc2)CC1)N/N=C/c1ccc(O)c(O)c1O	4.8	5.0	14.0	9.9	-0.4	76.4*
Cc1cccc2nc(-c3ccccc3)nc(N[C@@H](CO)c3ccccc3)c12	-19.2	76.0*[fluorescence artefact?]	12.7	6.3	-0.6	-35.5
Brc1ccc(CN2CCN(c3ccccn3)CC2)s1	-18.8	85.5*	5.7	5.2	-2.2	6.1
CC1=NN(c2ccc(N)cc2)C(=O)C1	-7.5	68.8	-3.3	11.4	0.1	7.9
OCCNc1nc(Nc2ccc(O)cc2)nc2ccccc12	-8.4	2.4	-16.0	5.8	5.5	-15.3
CC(C)(C)c1cc(NC(=O)C2(C)CCN2C(=O)C2(c3ccccc3)CCCC2)no1 (centres undefined)	.	.	.	.	-0.3	.
C=CCn1c(=N)c(C(=O)NCCCOC)cc2c(=O)n3cccc(C)c3nc21	0.5	-9.9	-6.9	3.2	-1.1	25.9
COc1ccc(OC)c(NC(=O)Nc2nnc(COCCO)s2)c1	.	.	.	.	0.1	.
Cc1ccc(CNC(=O)c2ccc(CN3CCOCC3)cc2)cc1	36.7*	23.6	-8.3	3.7	-0.8	12.4
CCN(CC)C(=O)CSc1nc(N)c2c3c(sc2n1)CC(C)CC3 (centres undefined)	58.7*	-1.9	18.4	-8.4	-0.5	10.6
Oc1oc(-c2ccccc2)nc1C=NCc1ccccc1	-8.9	-6.8	-0.5	-3.9	-0.1	-1.2
c1ccc2c(c1)[nH]c1c(N3CCC4(CC3)OCCO4)ncnc12	-14.3	-7.8	0.5	-3.5	0.6	29.3
Cc1ccc(NC(=O)c2cc3c(=O)oc4ccc(C)cc4c3s2)nc1	22.2	78.4*	-2.8	1.5	.	6.9
O=C(CCN1C(=O)c2ccccc2S1(=O)=O)N1CCN(c2cccc(Cl)c2)CC1	.	.	.	.	0.1	.
Cc1ccc(OCc2nc3ccccc3n2C(C(=O)NC(C)(C)C)c2ccncc2)cc1 (centres undefined)	.	.	.	.	-1.1	.
CCn1cc([N+](=O)[O-])c(C(=O)N2CCCCCC2)n1	.	.	.	.	0.3	15.3
Cc1ccc(NC(=O)CN2C(=O)S/C(=C/c3ccc(O)c([N+](=O)[O-])c3)C2=O)cc1C	16.3	83.5*	45.5*	9.7	0.4	.
O=S(=O)(c1ccc(Cl)cc1)c1nc(-c2ccco2)oc1N1CCOCC1	-5.7	76.1*	4.9	2.8	-0.3	6.6
COc1cc(C)c(CNc2cccc(C)c2)cc1C	-1.9	72.9*	-5.7	2.6	-1.6	4.7
SMILES	p47phox inh	14-3-3 Bad inh	eIF4E 4G PPI	p97 ATPase inh	TbMetRS inhib	UBC9 SUMO inh
Cc1ccc(N=Cc2nc(-c3ccc(C)cc3)oc2O)cc1	.	0.5	66.0*	-0.7	-0.7	11.4
Cc1ccnc(NC(=O)c2cccs2)c1	-0.8	85.9*	-0.9	-9.2	-0.2	-9.1
COc1ccc(S(=O)(=O)N(C)C[C@H]2OCc3cn(nn3)CCCC(=O)N([C@@H](C)CO)C[C@@H]2C)cc1	.	.	.	.	-0.7	.
CS(=O)(=O)N1CCN(C(=O)c2csc3ccccc23)CC1	-2.2	10.4	-1.4	5.5	0.5	-16.8
CSc1nc(Cl)c(C#N)c(-c2ccc(C)cc2)n1	-3.4	77.2*	-6.7	-4.4	0.1	6.5
CCOc1ccc(-c2nnn(CC(=O)NCc3ccc4c(c3)OCO4)n2)cc1	-5.1	7.2	-1.6	-1.8	-1.4	33.1
O=C(CSc1ncnc2[nH]ncc12)Nc1nc(-c2ccc(F)c(F)c2)cs1	-75.4	73.8*	1.2	-0.6	-1.1	18.8
CCCCNC(=S)Nc1cccc2cnccc12	-6.4	1.4	1.6	3.9	0.7	2.1
C=CCn1cc(/C=N/Nc2nc3ccccc3[nH]2)c2ccccc21	-12.1	-16.8	-6.7	9.1	5.6*	-52.3
CC(C)n1nnnc1C1c2ccccc2C(=O)N1Cc1ccccc1 (centres undefined)	.	.	.	.	-1.0	.
CSCCC(C(=O)NCc1ccccc1)n1c(C2CCN(C(C)=O)CC2)nc2ccccc21 (centres undefined)	.	.	.	.	0.2	.
CC1=CC2=NC(=O)CC(C)(C(=O)N(CC(=O)NC3CCCC3)c3cc(C)cc(C)c3)N2C=C1 (centres undefined)	-0.8	1.5	35.4*	-4.2	-0.1	30.6
Cc1c(Cl)cccc1NC(=O)CCC(=O)NNC(=O)c1ccccc1Cl	1.4	1.4	64.5*	3.3	-1.3	-10.5
NC(=S)n1[nH]c(-c2ccc([N+](=O)[O-])cc2)c(N=Nc2ccc(Cl)cc2)c1=O	28.7	93.2*	8.7	-0.9	0.0	64.0*
O=C(c1cccs1)N1CCc2c([nH]c3ccccc23)C1c1ccc(Cl)cc1 (centres undefined)	31.5*	-4.8	11.2	-2.2	1.1	-27.3
CCC(C(=O)Nc1c(C)cccc1C)n1c(-c2ccc(=O)[nH]c2)nc2ccccc21 (centres undefined)	.	.	.	.	-0.7	.
CC(C)(C)N1C(=O)c2ccccc2NC(=O)N1Cc1ccccc1	-10.4	-4.4	-4.3	1.4	0.1	1.2
COC(C[C@H](O)[C@H](C)[C@H](O)COCc1ccccc1)OC	-2.0	1.2	79.0*	.	-0.3	16.2
Cc1cc(NC(=O)c2noc3c2CCc2ccccc2-3)n(-c2ccccc2)n1	-8.4	15.3	76.5*[fluorescence artefact?]	-3.0	-0.4	3.1
O=C(NCCNC(=O)c1ccccc1Br)c1cccnc1	.	.	.	.	-0.5	12.0
C[C@H](NC(=O)C[C@@H]1C=C[C@@H](NC(=O)CN2CCOCC2)[C@@H](CO)O1)c1ccccc1	.	.	.	.	-1.0	.
COc1ccc(Nc2ccc(Nc3ccc(OC)cc3)nn2)cc1	-12.1	-14.5	0.4	-1.5	-0.1	2.4
CC(C)N(Cc1cn(C)nc1-c1cccc(Cl)c1)CC1CCC(=O)N1 (centres undefined)	1.0	-3.7	13.8	-0.5	-0.8	6.1
O=C(Nc1ccccc1Cl)C1CCCN(S(=O)(=O)c2ccc(F)cc2)C1 (centres undefined)	-2.5	77.4*	0.2	0.9	-0.9	-0.3
N=C1S/C(=C\c2ccco2)C(=O)N1c1ccc2c(c1)OCO2	-12.0	29.3	13.3	3.7	0.3	.
COc1ccc2[nH]cc(CCNC(=O)C3CCCO3)c2c1 (centres undefined)	-8.4	-3.6	4.9	-2.2	-1.7	6.4
CNC(=O)OCc1cccc(COC(=O)NC)n1	39.1*	30.6	1.2	3.6	-0.4	13.7
COC(=O)Cn1c(=NC(=O)c2sc3ccccc3c2Cl)sc2cc(S(N)(=O)=O)ccc21	-3.6	86.1*[fluorescence artefact?]	7.0	-2.0	-1.1	39.1

Screening data as filed in PubChem BioAssay.
